Results pooled from the literature.
Lines come from different studies, so protocols differ.
Target: Dual specificity tyrosine-phosphorylation-regulated kinase 1B (DYRK1B, Homo sapiens, UniProt Q9Y463)
Read-out: enzyme activity
Mode: inhibitor

CC(C)(O)[C@H]1CC[C@H](Nc2ccc3ncc(-c4cccc(C(F)(F)F)c4)n3n2)CC1
remaining activity (1 µM): 15.3%

O=C(Nc1cnn(-c2csc(C(=O)NC3COC3)c2)c1)Nc1c(F)cccc1Cl
remaining activity (5 µM): 82.8%

O=C(O)c1ccc2c(c1)nc(Nc1ccc(Cl)cc1)c1ccncc12
remaining activity (radiometric; 1 µM): 65%

COc1cc(Cl)c(C(=O)N[C@@H](CN[C@H]2CC[C@@H](N)CC2)Cc2ccc(C#N)cc2)cc1-c1ccc(CN[C@H](C)c2ccc(C)cc2)o1
remaining activity (1 µM): 101%

O=C(O)c1ccc2c(c1)nc(NCCc1ccccc1)c1ccncc12
remaining activity (radiometric; 1 µM): 114%

Cc1cnc(NC2CCOCC2)nc1-n1cnc(C(=O)NC(CN)c2cc(F)cc(Cl)c2)c1 (centres unmarked)
remaining activity (radiometric; 1 µM): 80%

Nc1ncnc2occ(-c3ccc(NC(=O)Nc4cc(C(F)(F)F)ccc4F)cc3)c12
remaining activity (20 µM): 80%

O=C(Nc1cnn(-c2csc(C(=O)NC3COC3)c2)c1)Nc1ccccc1Cl
remaining activity (5 µM): 87%
